Experimental data published in ChEMBL document CHEMBL1157638, “Fluorescent epigenetic small molecule induces expression of the tumor suppressor ras-association domain family 1A and inhibits human prostate xenograft” (J Med Chem, 2010).
The source made the active and inactive calls. No cut-off for these calls is given here.

What was measured:
786-0 = assay: Growth inhibition of human 786-0 cells assessed as cell growth at 1 uM relative to untreated control; assay type: functional; settings: read-out: Activity
T47D = assay: Growth inhibition of human T47D cells assessed as cell growth at 10 uM relative to untreated control; assay type: functional; settings: read-out: Activity
CAKI-1 [1] = assay: Growth inhibition of human Caki1 cells; assay type: functional
In short: (§1)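 Run externally at the National Cancer Institute as a 59-cell-line panel screen, with concentrations up to 100 μM. Growth was scored relative to control, where negative growth or total cell kill was possible. Data are in the Supporting Information.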

SF-268 = assay: Growth inhibition of human SF268 cells assessed as cell growth at 1 nM relative to untreated control; assay type: functional; settings: read-out: Activity
COLO 205 = assay: Growth inhibition of human COLO205 cells; assay type: functional
SK-MEL-28 = assay: Growth inhibition of human SK-MEL-28 cells assessed as cell growth at 1 uM relative to untreated control; assay type: functional; settings: read-out: Activity
TK-10 = assay: Growth inhibition of human TK10 cells; assay type: functional
HOP-92 [2] = assay: Growth inhibition of human HOP92 cells assessed as cell growth at 100 nM relative to untreated control; assay type: functional; settings: read-out: Activity; in short: as §1
HOP-62 = assay: Growth inhibition of human HOP62 cells assessed as cell growth at 10 uM relative to untreated control; assay type: functional; settings: read-out: Activity; in short: as §1
SK-MEL-2 [3] = assay: Growth inhibition of human SK-MEL-2 cells assessed as cell growth at 1 nM relative to untreated control; assay type: functional; settings: read-out: Activity
A498 = assay: Growth inhibition of human A498 cells assessed as cell growth at 1 nM relative to untreated control; assay type: functional; settings: read-out: Activity
IGROV-1 = assay: Growth inhibition of human IGROV1 cells assessed as cell growth at 1 uM relative to untreated control; assay type: functional; settings: read-out: Activity
CAKI-1 [4] = assay: Growth inhibition of human Caki1 cells assessed as cell growth at 1 nM relative to untreated control; assay type: functional; settings: read-out: Activity; in short: as §1
SK-MEL-5 = assay: Growth inhibition of human SK-MEL-5 cells assessed as cell growth at 1 nM relative to untreated control; assay type: functional; settings: read-out: Activity
PC-3 [5] = assay: Increase in RASSF1A gene expression in human PC3 cells at 5 uM after 3 days hrs by RT-PCR; assay type: functional, cell-based
In short: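 PC-3 cells incubated 3 days with compound, then RNA extracted with TRIzol. 500 ng total RNA reverse-transcribed with random hexamers. RASSF1A amplified with previously described primers and conditions. Products run on 1.5% agarose and stained with ethidium bromide. Bands quantified by densitometry against untreated cells, with RASSF1A re-expression from the reference alkaloid set to 100%.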

K562 = assay: Growth inhibition of human K562 cells assessed as cell growth at 1 uM relative to untreated control; assay type: functional; settings: read-out: Activity
M14 [6] = assay: Growth inhibition of human M14 cells assessed as cell growth at 1 nM relative to untreated control; assay type: functional; settings: read-out: Activity
U-251 [7] = assay: Growth inhibition of human U251 cells assessed as cell growth at 100 nM relative to untreated control; assay type: functional; settings: read-out: Activity
OVCAR-3 [8] = assay: Growth inhibition of human OVCAR-3 cells assessed as cell growth at 10 uM relative to untreated control; assay type: functional; settings: read-out: Activity
SR = assay: Growth inhibition of human SR cells; assay type: functional
HCT-15 = assay: Growth inhibition of human HCT15 cells assessed as cell growth at 1 uM relative to untreated control; assay type: functional; settings: read-out: Activity; in short: as §1
SK-MEL-2 [9] = assay: Growth inhibition of human SK-MEL-2 cells assessed as cell growth at 10 uM relative to untreated control; assay type: functional; settings: read-out: Activity
NCI/ADR-RES = assay: Growth inhibition of human NCI/ADR-RES cells; assay type: functional
NCI-H460 = assay: Growth inhibition of human NCI-H460 cells assessed as cell growth at 100 nM relative to untreated control; assay type: functional; settings: read-out: Activity
PC-3 [10] = assay: Antitumor activity against human PC3 cells xenografted in athymic BALB/c mouse assessed as reduction in tumor volume at 10 mg/kg, ip dosed every other day for 28 days relative to untreated control; assay type: functional; parameters: scale not given: the % may be the effect or the level left; settings: route intraperitoneal
In short: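 Male athymic Balb/c nude mice (18-22 g) got 3 × 10⁶ PC-3 cells subcutaneously in the right axillary region. After one week they were randomized into two groups of four. Dosing was 10 mg/kg ip or vehicle once every other day for 28 days. Vehicle was DMSO stock diluted in 1:1 PEG 400/PBS. Tumour volume was measured by caliper as length × width × height/2. Data are mean ± SEM (n = 4).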

RXF 393 = assay: Growth inhibition of human RXF393 cells assessed as cell growth at 10 uM relative to untreated control; assay type: functional; settings: read-out: Activity
SF-539 = assay: Growth inhibition of human SF539 cells assessed as cell growth at 100 nM relative to untreated control; assay type: functional; settings: read-out: Activity
[11] = Growth inhibition of human […] cells assessed as cell growth at 10 nM relative to untreated control; assay type: functional; settings: read-out: Activity
SN12C = assay: Growth inhibition of human SN12C cells assessed as cell growth at 10 nM relative to untreated control; assay type: functional; settings: read-out: Activity
NCI-H522 = assay: Growth inhibition of human NCI-H522 cells assessed as cell growth at 1 uM relative to untreated control; assay type: functional; settings: read-out: Activity
U-251 [12] = assay: Growth inhibition of human U251 cells; assay type: functional
SK-OV-3 = assay: Growth inhibition of human SKOV3 cells assessed as cell growth at 10 nM relative to untreated control; assay type: functional; settings: read-out: Activity
[13] = Growth inhibition of human […] cells assessed as cell growth at 100 nM relative to untreated control; assay type: functional; settings: read-out: Activity
A549 = assay: Growth inhibition of human A549 cells assessed as cell growth at 1 nM relative to untreated control; assay type: functional; settings: read-out: Activity
[14] = Growth inhibition of human […] cells assessed as cell growth at 10 uM relative to untreated control; assay type: functional; settings: read-out: Activity
PC-3 [15] = assay: Growth inhibition of human PC3 cells assessed as cell growth at 1 uM relative to untreated control; assay type: functional; settings: read-out: Activity
OVCAR-4 = assay: Growth inhibition of human OVCAR4 cells assessed as cell growth at 1 uM relative to untreated control; assay type: functional; settings: read-out: Activity
OVCAR-3 [16] = assay: Growth inhibition of human OVCAR-3 cells assessed as cell growth at 100 nM relative to untreated control; assay type: functional; settings: read-out: Activity
NCI-H23 = assay: Growth inhibition of human NCI-H23 cells assessed as cell growth at 100 nM relative to untreated control; assay type: functional; settings: read-out: Activity
DU-145 = assay: Growth inhibition of human DU145 cells; assay type: functional; in short: as §1
M14 [17] = assay: Growth inhibition of human M14 cells assessed as cell growth at 100 nM relative to untreated control; assay type: functional; settings: read-out: Activity
HOP-92 [18] = assay: Growth inhibition of human HOP92 cells assessed as cell growth at 10 nM relative to untreated control; assay type: functional; settings: read-out: Activity; in short: as §1
PC-3 [19] = assay: Growth inhibition of human PC3 cells; assay type: functional
[20] = read-out: LC50 (the source's name)

COc1ccc2c(c1)[nH]c1c(C)c(OS(=O)(=O)c3cccc4c(N(C)C)cccc34)ccc12
growth at 1 µM (786-0): 30%
growth at 10 µM (T47D): 2%
GI50 (CAKI-1 [1]): 27.5 µM
TGI (CAKI-1 [1]): > 100 µM
CC50 (CAKI-1 [1]; [20]): > 100 µM
growth at 0.001 µM (SF-268): 102%
GI50 (COLO 205): 4.24 µM
TGI (COLO 205): > 100 µM
CC50 (COLO 205; [20]): > 100 µM
growth at 1 µM (SK-MEL-28): 39%
GI50 (TK-10): 9.19 µM
TGI (TK-10): > 100 µM
CC50 (TK-10; [20]): > 100 µM
growth at 0.1 µM (HOP-92 [2]): 91%
growth at 10 µM (HOP-62): 35%
growth at 0.001 µM (SK-MEL-2 [3]): 115%
growth at 0.001 µM (A498): 93%
growth at 1 µM (IGROV-1): 59%
growth at 0.001 µM (CAKI-1 [4]): 98%
growth at 0.001 µM (SK-MEL-5): 100%
Activity (PC-3 [5]): Active
growth at 1 µM (K562): 5%
growth at 0.001 µM (M14 [6]): 102%
growth at 0.1 µM (U-251 [7]): 92%
growth at 10 µM (OVCAR-3 [8]): -9%
GI50 (SR): 3.51 µM
TGI (SR): > 100 µM
CC50 (SR; [20]): > 100 µM
growth at 1 µM (HCT-15): 25%
growth at 10 µM (SK-MEL-2 [9]): 18%
GI50 (NCI/ADR-RES): 4.63 µM
TGI (NCI/ADR-RES): > 100 µM
CC50 (NCI/ADR-RES; [20]): > 100 µM
growth at 0.1 µM (NCI-H460): 98%
Activity (PC-3 [10]): 40%
growth at 10 µM (RXF 393): -32%
growth at 0.1 µM (SF-539): 87%
growth at 0.01 µM [11]: 58%
growth at 0.01 µM (SN12C): 92%
growth at 1 µM (NCI-H522): 50%
GI50 (U-251 [12]): 4.28 µM
TGI (U-251 [12]): > 100 µM
CC50 (U-251 [12]; [20]): > 100 µM
growth at 0.01 µM (SK-OV-3): 95%
growth at 0.1 µM [13]: 90%
growth at 0.001 µM (A549): 101%
growth at 10 µM [14]: -2%
growth at 1 µM (PC-3 [15]): 18%
growth at 1 µM (OVCAR-4): 44%
growth at 0.1 µM (OVCAR-3 [16]): 97%
growth at 0.1 µM (NCI-H23): 81%
GI50 (DU-145): 3.54 µM
TGI (DU-145): > 100 µM
CC50 (DU-145; [20]): > 100 µM
growth at 0.1 µM (M14 [17]): 100%
growth at 0.01 µM (HOP-92 [18]): 96%
GI50 (PC-3 [19]): 39.3 µM
TGI (PC-3 [19]): > 100 µM
CC50 (PC-3 [19]; [20]): > 100 µM
